Reference: ChEMBL document CHEMBL1275462 (Antimicrob Agents Chemother, 2008)
Values after ≈ are worked out from the molar mass of the structure shown. Active and inactive are the calls of the source. No cut-off for these calls is given here.

Tests used:
Staphylococcus aureus [1] = assay: Antimicrobial activity against methicillin-resistant Staphylococcus aureus BK2464 by Etest; assay type: functional
How it was run: (§1)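 Etest (manufacturer's method) and population analysis: overnight cultures serially diluted and plated on TSA with increasing oxacillin or BPR, CFU counted after 48 h at 37°C. Colonies from subpopulations growing at high oxacillin or BPR were picked, restreaked on antibiotic-free TSA for three passages, then retested by population analysis.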

Staphylococcus aureus [2] = assay: Antimicrobial activity against methicillin-resistant Staphylococcus aureus HDE288 by Etest; assay type: functional; how it was run: as §1
Staphylococcus aureus [3] = assay: Antimicrobial activity against methicillin-resistant Staphylococcus aureus HAR24 by Etest; assay type: functional; how it was run: as §1
Staphylococcus aureus [4] = assay: Antimicrobial activity against methicillin-resistant Staphylococcus aureus HAR22 by Etest; assay type: functional; how it was run: as §1
Staphylococcus aureus [5] = assay: Antimicrobial activity against methicillin-resistant Staphylococcus aureus HU25 by Etest; assay type: functional; how it was run: as §1
Staphylococcus aureus [6] = assay: Antimicrobial activity against methicillin-resistant Staphylococcus aureus HPV107 assessed as concentration required for bacterial subpopulation growth; assay type: functional; how it was run: as §1
Staphylococcus aureus [7] = assay: Antimicrobial activity against methicillin-resistant Staphylococcus aureus BK2464 assessed as concentration required for bacterial subpopulation growth; assay type: functional; how it was run: as §1
Staphylococcus aureus [8] = assay: Antimicrobial activity against methicillin-resistant Staphylococcus aureus HDE288 assessed as concentration required for bacterial subpopulation growth; assay type: functional; how it was run: as §1
Staphylococcus aureus [9] = assay: Antimicrobial activity against methicillin-resistant Staphylococcus aureus HAR24 assessed as concentration required for bacterial subpopulation growth; assay type: functional; how it was run: as §1
Staphylococcus aureus [10] = assay: Antimicrobial activity against methicillin-resistant Staphylococcus aureus USA300 assessed as concentration required for bacterial subpopulation growth; assay type: functional; how it was run: as §1
Staphylococcus aureus [11] = assay: Antimicrobial activity against methicillin-resistant Staphylococcus aureus COL assessed as concentration required for bacterial subpopulation growth; assay type: functional; how it was run: as §1
Staphylococcus aureus [12] = assay: Antimicrobial activity against methicillin-resistant Staphylococcus aureus HU25 assessed as concentration required for bacterial subpopulation growth; assay type: functional; how it was run: as §1
Staphylococcus aureus [13] = assay: Antimicrobial activity against methicillin-resistant Staphylococcus aureus HPV107 assessed as concentration required for minimum inhibition of oxacillin-resistant subpopulation growth by Etest; assay type: functional; how it was run: as §1
Staphylococcus aureus [14] = assay: Antimicrobial activity against methicillin-resistant Staphylococcus aureus BK2464 assessed as concentration required for minimum inhibition of oxacillin-resistant subpopulation growth by Etest; assay type: functional; how it was run: as §1
Staphylococcus aureus [15] = assay: Antimicrobial activity against methicillin-resistant Staphylococcus aureus BK2529 assessed as concentration required for minimum inhibition of oxacillin-resistant subpopulation growth by Etest; assay type: functional; how it was run: as §1
Staphylococcus aureus [16] = assay: Antimicrobial activity against methicillin-resistant Staphylococcus aureus HAR24 assessed as concentration required for minimum inhibition of oxacillin-resistant subpopulation growth by Etest; assay type: functional; how it was run: as §1
Staphylococcus aureus [17] = assay: Antimicrobial activity against methicillin-resistant Staphylococcus aureus HPV107 assessed as concentration required for minimum inhibition of BRP-resistant subpopulation growth by Etest; assay type: functional; how it was run: as §1
Staphylococcus aureus [18] = assay: Antimicrobial activity against methicillin-resistant Staphylococcus aureus HDE288 assessed as concentration required for minimum inhibition of BRP-resistant subpopulation growth by Etest; assay type: functional; how it was run: as §1
Staphylococcus aureus [19] = assay: Antimicrobial activity against methicillin-resistant Staphylococcus aureus BK2529 assessed as concentration required for minimum inhibition of BRP-resistant subpopulation growth by Etest; assay type: functional; how it was run: as §1
Staphylococcus aureus [20] = assay: Antimicrobial activity against methicillin-resistant Staphylococcus aureus HAR24 assessed as concentration required for minimum inhibition of BRP-resistant subpopulation growth; assay type: functional; how it was run: as §1
Staphylococcus aureus [21] = assay: Antimicrobial activity against methicillin-resistant Staphylococcus aureus HAR22 assessed as concentration required for minimum inhibition of BRP-resistant subpopulation growth; assay type: functional; how it was run: as §1
Staphylococcus aureus [22] = assay: Antimicrobial activity against methicillin-resistant Staphylococcus aureus COL assessed as concentration required for minimum inhibition of BRP-resistant subpopulation growth; assay type: functional; how it was run: as §1
Staphylococcus aureus [23] = assay: Antimicrobial activity against vancomycin-intermediate Staphylococcus aureus JH9 obtained from bacteremic patient by Etest; assay type: functional
How it was run: (§2)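 Etest and population analysis: overnight cultures plated on TSA with increasing vancomycin, oxacillin or BPR, CFU counted after 48 h at 37°C. For VRSA strains, vancomycin plates also run with constant 1 µg/ml BPR. Vancomycin Etest read after overnight 37°C incubation on TSA with or without 1 µg/ml BPR.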

Staphylococcus aureus [24] = assay: Antimicrobial activity against oxacillin-resistant Staphylococcus aureus COLVA harboring Tn1546 transposon by Etest; assay type: functional; how it was run: as §2
Staphylococcus aureus [25] = assay: Displacement of benzyl-[14C]penicillin from Staphylococcus aureus PBP2 RU130 mutant by in vitro competitive assay; details: COL
How it was run: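 Membranes from PBP 2 insertional mutant RU130 (Tn551 in transpeptidase domain), late exponential phase, 150 µg protein, preincubated with increasing oxacillin or BPR 10 min at 30°C. Then labelled with 20 µg/ml benzyl[14C]penicillin 10 min at 37°C and stopped with excess unlabelled penicillin in SDS. SDS-PAGE with phosphor screen exposure for 2 weeks.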

Question: `Nc1nc(/C(=N/O)C(=O)N[C@@H]2C(=O)N3C(C(=O)O)=C(/C=C4\CCN([C@@H]5CCNC5)C4=O)CS[C@H]23)ns1` [CEFTOBIPROLE] was tested. Which MIC (Staphylococcus aureus [1]) did it give?
Answer: Its MIC is 1.5 µg/mL (≈ 2.81 µM).

Question: What about the MIC (Staphylococcus aureus [2]) of the same compound?
Answer: The MIC was 0.8 µg/mL (≈ 1.5 µM).

Question: What about the MIC (Staphylococcus aureus [3]) of the same compound?
Answer: Its MIC is 1.5 µg/mL (≈ 2.81 µM).

Question: What about the MIC (Staphylococcus aureus [4]) of the same compound?
Answer: The MIC was 0.8 µg/mL (≈ 1.5 µM).

Question: And the MIC (Staphylococcus aureus [5])?
Answer: The MIC was 3 µg/mL (≈ 5.61 µM).

Question: What about the Activity (Staphylococcus aureus [6]) of the same compound?
Answer: The Activity was 3 µg/mL.

Question: And the Activity (Staphylococcus aureus [7])?
Answer: Its Activity is 1.5 µg/mL.

Question: What about the Activity (Staphylococcus aureus [8]) of the same compound?
Answer: The Activity was 3 µg/mL.

Question: And the Activity (Staphylococcus aureus [9])?
Answer: The Activity was 3 µg/mL.

Question: And the Activity (Staphylococcus aureus [10])?
Answer: The Activity was 1.5 µg/mL.

Question: What about the Activity (Staphylococcus aureus [11]) of the same compound?
Answer: Its Activity is 3 µg/mL.

Question: And the Activity (Staphylococcus aureus [12])?
Answer: The Activity was 3 µg/mL.

Question: What about the Activity (Staphylococcus aureus [13]) of the same compound?
Answer: The Activity was 0.8 µg/mL.

Question: What about the Activity (Staphylococcus aureus [14]) of the same compound?
Answer: The Activity was 1.5 µg/mL.

Question: What about the Activity (Staphylococcus aureus [15]) of the same compound?
Answer: Its Activity is 1.5 µg/mL.

Question: What about the Activity (Staphylococcus aureus [16]) of the same compound?
Answer: The Activity was 1.5 µg/mL.

Question: What about the Activity (Staphylococcus aureus [17]) of the same compound?
Answer: Its Activity is 0.8 µg/mL.

Question: What about the Activity (Staphylococcus aureus [18]) of the same compound?
Answer: The Activity was 1.5 µg/mL.

Question: And the Activity (Staphylococcus aureus [19])?
Answer: Its Activity is 1.5 µg/mL.

Question: And the Activity (Staphylococcus aureus [20])?
Answer: The Activity was 3 µg/mL.

Question: And the Activity (Staphylococcus aureus [21])?
Answer: The Activity was 3 µg/mL.

Question: What about the Activity (Staphylococcus aureus [22]) of the same compound?
Answer: The Activity was 3 µg/mL.

Question: And the MIC (Staphylococcus aureus [23])?
Answer: The MIC was 0.8 µg/mL (≈ 1.5 µM).

Question: And the MIC (Staphylococcus aureus [24])?
Answer: The MIC was 1.5 µg/mL (≈ 2.81 µM).

Question: And the Activity (Staphylococcus aureus [25])?
Answer: The Activity was “Active”.
